This passage reports Activity results from ChEMBL document CHEMBL1932940, “Xanthohumol induces apoptosis in human malignant glioblastoma cells by increasing reactive oxygen species and activating MAPK pathways” (J Nat Prod, 2011).

Data set [1] has as its system T98G. Kind of data set: Induction of apoptosis in human T98G cells assessed as decrease in Bcl-2 expression at 20 uM after 48 hrs by Western blot analysis in presence of 5 mM NAC. It is filed as functional, cell-based. An outline of the steps:
(§1)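 T98G exposed to 20 μM for various times (0−48 h), NAC 5 mM where stated. Total lysates, or digitonin-permeabilized cytosolic and mitochondrial fractions (10000g, 15 min, 4 °C) for cytochrome c, blotted for caspase-3, caspase-9, PARP (1:1000), Bcl-2 (1:500), cytochrome c; β-actin loading control; ECL detection. Three experiments.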

Data set [2] deals with T98G. Kind of data set: Anticancer activity against human T98G cells assessed as decrease in cell viability at 20 uM after 48 hrs by MTT assay. It is filed as functional, cell-based. The method, boiled down: (§2)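 Cells (T98G, U87-MG, NHA; 3 × 10^4 per well) plated, next day exposed to serial dilutions (1−50 μM) for 48 h at 37 °C, 5% CO2. MTT (5 mg/mL) added for 3 h; crystals solubilized in 50% DMF/20% SDS pH 4.5; OD at 620 nm. Viability = % of DMSO (0.1% final) controls. Means ± SEM, three experiments in triplicate.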

For data set [3], the system named is U-87 MG. Kind of data set: Induction of cell cycle arrest in human U87MG cells assessed as accumulation at G0/G1 phase at 1 to 20 uM after 48 hrs by flow cytometric analysis. It is filed as functional, cell-based. The following applies: U-87MG ATCC. The method, boiled down: (§3)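 2 × 10^5 cells per dish exposed 48 h (1−20 μM per legend); harvested, fixed in cold 70% ethanol at −20 °C, stained with propidium iodide plus RNase A (100 U/mL) 30 min at room temperature; percentage in G1, S, G2/M by flow cytometry. Three experiments in triplicate.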
For orientation: Flow cytometry measures light scatter and fluorescence of single cells or particles in a stream.

Data set [4] concerns T98G. Kind of data set: Induction of apoptosis in human T98G cells assessed as increase in ROS production at 20 uM after 24 hrs by DCFH-DA staining-based flow cytometric analysis. It is filed as functional, cell-based. An outline of the steps: (§4)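 T98G incubated with 20 μM, with or without 5 mM NAC pretreatment, for 5−120 min or 24 h; washed, resuspended at 2 × 10^5 cells/mL in HBSS with 10 μM DCFH-DA, 20 min at 37 °C; DCF fluorescence read by flow cytometry (FL1), also viewed by fluorescence microscopy.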

Data set [5] concerns T98G. Kind of data set: Induction of apoptosis in human T98G cells assessed as increase in caspase-9 expression level at 20 uM after 8 hrs by Western blot analysis. Type of data set: functional, cell-based. The method, boiled down:
as §1
(In general: Immunoblotting shows a protein as a band on a membrane.)

The subject of data set [6] is T98G. Kind of data set: Induction of apoptosis in human T98G cells assessed as increase in cytosolic cytochrome c release at 20 uM after 8 hrs by Western blot analysis. It is filed as functional, cell-based. An outline of the steps: as §1
Data set [7] concerns T98G. Nature of the data set: Induction of apoptosis in human T98G cells at 20 uM after 48 hrs by flow cytometric analysis pretreated with 5 uM p38 inhibitor SB203580 for 1 hr. It is filed as functional, cell-based. The method, boiled down:
(§5)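 T98G pretreated with PD98059 (20 μM, 30 min), SB203580 (5 μM, 1 h) or SP600125 (5 μM, 1 h), then exposed to 20 μM for 48 h; hypodiploid nuclei quantified by propidium iodide flow cytometry. Means ± SEM, three experiments in triplicate.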

Data set [8] deals with T98G. Nature of the data set: Induction of apoptosis in human T98G cells assessed as increase in cleaved PARP protein level at 20 uM after 24 hrs by Western blot analysis. It is filed as functional, cell-based. An outline of the steps: as §1
The subject of data set [9] is T98G. Kind of data set: Induction of apoptosis in human T98G cells assessed as increase in mitochondrial depolarization at 20 uM after 24 hrs by […] fluorescence analysis. Type of data set: functional. The method, boiled down:
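T98G treated with 20 μM for 4−24 h (NAC 5 mM where stated), then loaded with 5 nM TMRE for 30 min at 37 °C; fluorescence by flow cytometry (FL-2); percentage of cells with depolarized mitochondria reported. Three experiments in triplicate (n = 3 for NAC set).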

For data set [10], the system named is T98G. Nature of the data set: Induction of apoptosis in human T98G cells assessed as decrease in Bcl-2 expression at 20 uM after 48 hrs by Western blot analysis. It is filed as functional, cell-based. The method, boiled down:
as §1

In data set [11] the test system is T98G. Kind of data set: Induction of apoptosis in human T98G cells assessed as caspase activation at 20 uM after 24 hrs pretreated with 25 uM pancaspase inhibitor Z-VAD-FMK. It is filed as functional, cell-based. An outline of the steps:
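T98G pretreated with Z-VAD-FMK (25 μM), then exposed to test agent; apoptotic (hypodiploid) nuclei quantified by propidium iodide flow cytometry. Means ± SEM, three experiments in triplicate.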

For data set [12], the system named is U-87 MG. Kind of data set: Induction of apoptosis in human U87MG cells at 50 uM after 48 hrs by propidium iodide staining based flow cytometric analysis. It is filed as functional, cell-based. As to conditions: U-87MG ATCC. An outline of the steps:
(§6)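 Cells treated 1−50 μM for 24 or 48 h, washed in PBS, resuspended in 0.1% sodium citrate, 0.1% Triton X-100, 50 μg/mL propidium iodide, 30 min at 4 °C in dark. Nuclei analyzed by flow cytometry, DNA on log scale, debris gated out; percent hypodiploid (sub-G1) nuclei reported. Three experiments in triplicate.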

The test system of data set [13] is U-87 MG. Nature of the data set: Induction of cell cycle arrest in human U87MG cells assessed as accumulation at S phase at 1 to 20 uM after 48 hrs by flow cytometric analysis. It is filed as functional, cell-based. As to conditions: U-87MG ATCC. The method, boiled down: as §3
Data set [14] deals with T98G. Kind of data set: Induction of apoptosis in human T98G cells at 20 uM after 48 hrs by flow cytometric analysis pretreated with 5 uM JNK inhibitor SP600125 for 1 hr. Type of data set: functional, cell-based. An outline of the steps:
as §5

In data set [15] the test system is T98G. Nature of the data set: Induction of apoptosis in human T98G cells after 48 hrs by propidium iodide staining-based flow cytometric analysis. Type of data set: functional, cell-based. An outline of the steps: as §6
Data set [16] deals with T98G. Kind of data set: Anticancer activity against human T98G cells assessed as decrease in cell viability at 10 uM after 48 hrs by MTT assay. Type of data set: functional, cell-based. An outline of the steps: as §2
A general note: Tetrazolium dyes change colour on reduction, which living cells bring about.

The test system of data set [17] is T98G. Nature of the data set: Induction of apoptosis in human T98G cells assessed as increase in ROS production at 20 uM after 48 hrs by DCFH-DA staining-based flow cytometric analysis in presence of 5 mM NAC. It is filed as functional, cell-based.
The test system of data set [18] is T98G. Nature of the data set: Induction of apoptosis in human T98G cells assessed as increase in ROS production at 20 uM measured every 5 mins for 5 to 120 mins by DCFH-DA staining-based flow cytometric analysis. Type of data set: functional, cell-based. An outline of the steps:
as §4

In data set [19] the test system is T98G. Nature of the data set: Induction of apoptosis in human T98G cells assessed as increase in ROS production at 20 uM after 24 hrs by DCFH-DA staining-based flow cytometric analysis in presence of 5 mM NAC. Type of data set: functional, cell-based. An outline of the steps: as §4
Data set [20] is described as follows: Cytotoxicity against normal human astrocytes assessed as decrease in cell viability after 48 hrs by MTT assay. As to conditions: astrocyte. Type of data set: cell-based. The method, boiled down: as §2
Data set [21] concerns U-87 MG. Nature of the data set: Induction of cell cycle arrest in human U87MG cells assessed as accumulation at G2/M phase at 1 to 20 uM after 48 hrs by flow cytometric analysis. It is filed as functional, cell-based. As to conditions: U-87MG ATCC. The method, boiled down:
as §3

Data set [22] addresses Mitogen-activated protein kinase; ERK1/ERK2 (Homo sapiens) (UniProt P27361+P28482). Kind of data set: Induction of Erk1/2 phosphorylation in human T98G cells at 20 uM measured every 5 mins for 2 hrs by Western blot analysis. Type of data set: cell-based. An outline of the steps: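 T98G exposed to 20 μM for 5−120 min or 24 h, with or without 5 mM NAC. Lysates (Tris/deoxycholate/SDS/IGEPAL with protease and phosphatase inhibitors) immunoblotted with anti-p-ERK, ERK1/2 (1:1000), p-p38, p38; ECL detection; phospho signals normalized to total ERK1/2 or p38. Three experiments.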

The subject of data set [23] is T98G. Kind of data set: Induction of apoptosis in human T98G cells at 20 uM after 48 hrs by flow cytometric analysis pretreated with 20 uM Erk inhibitor PD98059 for 30 mins. Also on record: scale not given: the % may be the effect or the level left. It is filed as functional. An outline of the steps:
as §5

The subject of data set [24] is T98G. Kind of data set: Induction of cell cycle arrest in human T98G cells assessed as accumulation at G0/G1 phase at 1 to 20 uM after 48 hrs by flow cytometric analysis. Type of data set: functional, cell-based. The method, boiled down: as §3

Active and inactive are the calls of the source. The rule behind the calls is not given here.

Chain of Mitogen-activated protein kinase; ERK1/ERK2 (Homo sapiens) (P27361 whole entry, looked up): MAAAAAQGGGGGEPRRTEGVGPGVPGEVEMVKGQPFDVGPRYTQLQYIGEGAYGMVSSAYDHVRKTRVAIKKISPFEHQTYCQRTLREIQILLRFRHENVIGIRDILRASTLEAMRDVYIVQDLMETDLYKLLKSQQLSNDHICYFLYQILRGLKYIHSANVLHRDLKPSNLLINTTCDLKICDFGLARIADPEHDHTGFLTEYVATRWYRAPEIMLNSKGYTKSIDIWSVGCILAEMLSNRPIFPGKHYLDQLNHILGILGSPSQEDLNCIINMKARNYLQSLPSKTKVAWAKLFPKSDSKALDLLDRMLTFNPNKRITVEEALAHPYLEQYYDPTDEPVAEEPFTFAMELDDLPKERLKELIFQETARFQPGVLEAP
Chain of Mitogen-activated protein kinase; ERK1/ERK2 (Homo sapiens) (P28482 whole entry, looked up): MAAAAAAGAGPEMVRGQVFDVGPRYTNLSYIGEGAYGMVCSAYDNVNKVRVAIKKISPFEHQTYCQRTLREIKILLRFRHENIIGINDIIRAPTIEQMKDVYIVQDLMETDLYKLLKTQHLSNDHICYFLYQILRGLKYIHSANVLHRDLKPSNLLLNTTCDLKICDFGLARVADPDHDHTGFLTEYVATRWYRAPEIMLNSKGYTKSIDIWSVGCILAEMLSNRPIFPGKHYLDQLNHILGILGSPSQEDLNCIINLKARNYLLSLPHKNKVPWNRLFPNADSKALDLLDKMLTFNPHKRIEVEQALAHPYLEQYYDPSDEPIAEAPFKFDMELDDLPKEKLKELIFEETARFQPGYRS

For the compound `COc1cc(O)c(CC=C(C)C)c(O)c1C(=O)/C=C/c1ccc(O)cc1` [XANTHOHUMOL], the result in the data set with T98G [1], with U-87 MG [3], with T98G [7], in the data set on T98G [11], in the data set with U-87 MG [13] and in the data set on T98G [17] was inactive. In addition, the result in the data set on T98G [19], in the data set on U-87 MG [21] and in the data set with T98G [24] was inactive. For the same compound, the result with T98G [2], in the data set on T98G [4], in the data set on T98G [5], with T98G [6], with T98G [8] and in the data set on T98G [10] was Active. Further, the outcome (in the data set on U-87 MG [12]; in the data set on T98G [14]; in the data set on T98G [16]; in the data set on T98G [18]; in [22]) was Active. Also, the Activity in the data set with T98G [9] was 50%; in the data set on T98G [15], “Dose-dependent effect”; in data set [20], “Non-toxic”; in the data set with T98G [23], 50%.
